hERG rescue = hERG rescue from dofetilide block, primary screen, cell-based, CHO-hERG, FluxOR thallium flux, dofetilide IC70; dofetilide IC70 present; activation (rescue from dofetilide block), less the hit threshold, % at 10 µM; 0.51% of 310,000 active;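 active means activation above the mean of controls blocked by dofetilide plus 5 SD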;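 further: thallium influx through hERG after potassium depolarization seen as dye fluorescence rise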
KCNQ1 act = potentiators or activators of KCNQ1 channel, primary screen, cell-based, thallium flux, high-throughput | Potassium voltage-gated channel subfamily KQT member 1 (Homo sapiens), P51787 | CHO-K1 KCNQ1, thallium flux FluxOR fluorescence; stronger effect = higher value | B-score at 10 µM | 0.35% of 310,000 active | AID 2648, 2010;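 active means fluorescence ratio B-score, a plate-corrected score, at least three library SD, with initial intensity B-score within 5 SD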
Target sequence (P51787 whole entry, looked up): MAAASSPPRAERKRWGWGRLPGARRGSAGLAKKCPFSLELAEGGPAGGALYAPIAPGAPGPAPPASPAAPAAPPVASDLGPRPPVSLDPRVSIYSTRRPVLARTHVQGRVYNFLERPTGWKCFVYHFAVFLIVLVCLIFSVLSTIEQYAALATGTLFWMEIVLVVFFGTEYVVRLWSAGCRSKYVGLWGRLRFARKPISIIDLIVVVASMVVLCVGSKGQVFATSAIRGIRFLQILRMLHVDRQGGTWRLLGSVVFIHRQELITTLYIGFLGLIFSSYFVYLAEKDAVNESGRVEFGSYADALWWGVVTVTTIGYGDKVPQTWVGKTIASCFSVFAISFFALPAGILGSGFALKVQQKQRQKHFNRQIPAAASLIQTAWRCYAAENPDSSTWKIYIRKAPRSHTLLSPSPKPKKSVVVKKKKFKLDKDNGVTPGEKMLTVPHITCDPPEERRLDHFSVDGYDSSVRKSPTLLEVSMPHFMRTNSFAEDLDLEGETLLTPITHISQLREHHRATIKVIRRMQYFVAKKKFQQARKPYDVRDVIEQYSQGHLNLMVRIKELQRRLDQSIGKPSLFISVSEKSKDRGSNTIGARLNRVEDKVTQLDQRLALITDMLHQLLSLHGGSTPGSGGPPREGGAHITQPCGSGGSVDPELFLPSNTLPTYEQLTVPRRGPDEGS
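Schedule – 37 °C overnight plating, 90-min dark dye load, 20-min compound pretreatment · System – stable KCNQ1 CHO-K1 line · Probe or stimulus – thallium- and potassium-containing depolarizing buffer · Measured by – kinetic FluxOR fluorescence, 10 s baseline plus 110 s post-stimulus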
KCNQ1 block = inhibitors of human KCNQ1 channel, primary screen, cell-based, thallium flux, high-throughput. B-score at 10 µM. 1.3% of 310,000 active. CHO-K1 KCNQ1, FluxOR thallium flux fluorescence; stronger effect = higher value. Potassium voltage-gated channel subfamily KQT member 1 (Homo sapiens), P51787;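 active means compounds whose thallium flux B-score, printed positive for inhibition, exceeds three library SD while starting fluorescence stays within three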;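 further: channel opened by potassium depolarization with thallium stimulus after 20 min compound exposure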
KCNK9 block = KCNK9 potassium channel inhibitors, primary screen, HEK293 cells, thallium flux; B-score at 10 µM; 1.2% of 310,000 active; Potassium channel subfamily K member 9 (Homo sapiens), Q9NPC2; FluxOR thallium flux fluorescence; stronger effect = lower value; AID 488922, 2010;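 active means ratio B-score over 3 SD below the library mean, with starting fluorescence within 5 SD of its mean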;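 further: negative B-score means less thallium flux so channel inhibition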
KCNK3 block = human KCNK3 channel inhibitors, primary screen, CHO cells, FluxOR thallium flux, B-score; Potassium channel subfamily K member 3 (Homo sapiens), O14649; 0.84% of 340,000 active; B-score at 10 µM; FluxOR fluorescence; stronger effect = lower value;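 active means B-score under library mean minus 4 SD, starting fluorescence ratio at most library mean plus 5 SD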;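 further: more negative B-score means stronger inhibition of thallium flux through KCNK3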
KCNK9 inh conf = KCNK9 potassium channel inhibitors, confirmation, HEK293 cells, thallium flux, duplicate | shares compounds with KCNK9 block | FluxOR thallium flux fluorescence | inhibition, % at 10 µM | 43% of 4,900 active | AID 492992, 2010;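 active means thallium signal inhibited by more than 5 SD of the compound-free buffer control wells, on both duplicate plates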;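 further: 0% = assay buffer control wells without compound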
Kir21 sel = mouse Kir2.1 channel inhibition, confirmation, selectivity assay for KCNK9 modulator project, cell-based, HEK293, thallium flux | inhibition, % at 10 µM | 4% of 4,900 active | Kir2.1 cells, FluxOR thallium flux fluorescence | AID 492993, 2010 | shares compounds with KCNK9 block;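 active means thallium signal drop more than 5 SD beyond the mean of the no-compound control wells, seen in both duplicate plates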;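 further: signal is fluorescence rise after thallium addition divided by baseline fluorescence; plate controls were assay buffer only for no effect and full block by chlorpromazine control for full effect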
KCNK9 uninduced = thallium flux in non-induced HEK293 cells, confirmation, counter-screen for KCNK9 inhibitor project, cell-based, second counter screen, non-induced KCNK9-HEK293 | shares compounds with KCNK9 block | FluxOR thallium flux | inhibition, % at 10 µM | 40% of 4,900 active | AID 492997, 2010;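 active means thallium signal drop beyond 5 SD of the untreated control mean, on both duplicate plates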;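 further: plate controls were buffer only IC0 wells for no effect and SID17386958 at its maximal inhibitory level for full effect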
KCNK3 inh conf = retest of human KCNK3 channel inhibitors, confirmation, CHO cells, FluxOR thallium flux, triplicate; shares compounds with KCNK3 block; FluxOR fluorescence; 0% buffer, 100% carvedilol maximal block; ratio percent of control, % at 10 µM; 99% of 2,400 active;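 active means ratio percent of control, averaged over triplicates, above buffer control mean plus 5 SD, cut at about 64% in these data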;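 further: ratio is the fluorescence rise from min to max over baseline after thallium stimulus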
KCNK3 uninduced = thallium flux inhibition in non-induced cells, primary screen, counter-screen for KCNK3 inhibitor project, cell-based, non-induced KCNK3 line, FluxOR thallium, triplicate; shares compounds with KCNK3 block; non-induced KCNK3 parental cells; stronger effect = lower value; thallium flux ratio (lower = more inhibition) at 10 µM; 40% of 2,400 active;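 active means thallium flux ratio, averaged over three wells, more than 5 SD below the buffer control mean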;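 further: host cells are CHO cells without KCNK3 induction; ratio is peak minus trough fluorescence over baseline then normalized to buffer controls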
Starred values were filed as active, the others as inactive; i = inactive; . = no result given; ! = not active in a repeat. Sampled rows, rich in hits. Any-hit rate of the full collection: about 3.1%.

SMILES	hERG rescue	KCNQ1 act	KCNQ1 block	KCNK9 block	KCNK3 block	KCNK9 inh conf	Kir21 sel	KCNK9 uninduced	KCNK3 inh conf	KCNK3 uninduced
CCC(C)n1c(SCC(=O)Nc2cc(C(C)(C)C)nn2-c2ccccc2)nc2ccccc2c1=O (centres undefined)	-4.7	i	10*	-8.2*	i	40.0%*	i	37.5%*	104.7*	0.131*
O=C(NNC(=O)c1ccccc1OCc1ccccc1)c1ccccc1F	-13.4	i	i	-9.76*	-11.4*	29.0%*	i	23.5%*	117.7*	0.154*
CCC1CN(S(=O)(=O)c2cc(-c3cc(C)no3)ccc2OC)c2cc(C)ccc2O1 (centres undefined)	-16.9	i	i	-10.8*	-10.5*	36.0%*	i	32.0%*	121.0*	0.155*
CCCSc1nsc(NC(=O)C(c2ccccc2)c2ccccc2)n1	-6.4	i	6*	-8.76*	-8.99*	55.0%*	i	41.5%*	131.7*	0.124*
Clc1ccc(-c2csc3ncnc(Cl)c23)cc1	-4.7	i	i	i	i	.	.	.	.	.
CCc1ccc(-c2cc(C)no2)cc1S(=O)(=O)N1CCC(C)CC1	-10.7	i	i	-9.34*	-10*	i	i	46.5%*	101.7*	i
COCCn1c(SCc2ccc(OC)c(F)c2)nc2ccccc2c1=O	-15.1	i	i	-16.1*	-11.9*	79.0%*	i	64.5%*	106.0*	i
CSc1ccc(C(=O)C2CCCN(C(=O)c3csc(C(C)=O)c3)C2)cc1 (centres undefined)	-8.8	i	i	i	i	.	.	.	.	.
O=C(c1cc(C2CC2)on1)N1CCCC(N2CCN(c3ccc(F)cc3)CC2)C1 (centres undefined)	-6.6	i	i	i	i	.	.	.	.	.
CCOc1ccc(NC2OC(CO)C(O)C(O)C2O)c([N+](=O)[O-])c1 (centres undefined)	-10.3	i	i	i	i	.	.	.	.	.
CCN(CC)C(=O)CSc1nnc(CSc2ncccn2)n1C	-5.3	i	i	i	i	.	.	.	.	.
CCOC(=O)c1sc2nc(C)n(N)c(=O)c2c1C	-4.1	i	i	i	i	.	.	.	.	.
CCc1ccc(-c2cc(C)no2)cc1S(=O)(=O)N1CCOc2ccc(C)cc21	-8.2	i	i	-8.93*	-10.6*	47.5%*	i	33.0%*	124.7*	0.155*
CSc1ccc(Cl)c(C(=O)NCCOc2cc(C(C)C)ccc2C)c1	-10.2	i	i	-20.5*	-10.4*	71.5%*	i	37.5%*	128.3*	0.129*
O=C(c1ccc(COc2ccccc2Cl)o1)N1CCN(Cc2ccc3c(c2)OCO3)CC1	-11.8	i	i	-11.7*	-10.5*!	47.0%*	i	25.0%*	123.3*	i
Cc1ccc(NNc2c(C)nc3ccccc3nc2=O)cc1	-8.5	i	i	i	i	.	.	.	.	.
CC(Cc1cccs1)NC(=O)Nc1ccc(Cl)c(Cl)c1 (centres undefined)	-12.1	i	i	-15.8*	-12.7*	61.5%*	i	42.5%*	110.3*	0.158*
O=C(NCc1cn(-c2ccccc2)nc1-c1ccc(F)cc1)c1cccc([N+](=O)[O-])c1	-9.0	i	i	-16.7*	-8.8*	77.5%*	i	31.0%*	104.0*	0.14*
COn1c(SCc2cccc(Cl)c2)nc2ccccc2c1=O	-2.1	i	i	-9.66*	-10.9*	50.0%*	i	i	84.0*	i
Cc1cccc(NC(=S)N/N=C/c2cccn2Cc2ccc(F)cc2)c1	-4.7	i	i	-13.6*	-9.3*	60.5%*	i	i	62.7*	i
COc1ccc(NC(=O)c2sccc2OS(=O)(=O)N(C)C)cc1	-2.4	i	i	i	i	.	.	.	.	.
COc1ccc(C(C)=O)cc1COC(=O)c1cc2ccccc2cc1O	-9.3	i	i	-14.9*	-13*	31.5%*	i	29.0%*	109.3*	i
O=S(=O)(c1ccccc1)N1N=C(c2ccc(Br)cc2)CC1c1ccco1 (centres undefined)	-7.7	i	i	-11.1*	-10.1*	38.0%*	i	39.0%*	102.7*	i
O=C(NCC1CCCO1)c1cccc(NS(=O)(=O)c2ccc(Br)cc2)c1 (centres undefined)	-10.2	i	i	i	i	.	.	.	.	.
CC(=O)OC1CC(C)(C)N(OC(=O)CCCN2C(=O)c3ccccc3C2=O)C(C)(C)C1	-5.9	i	i	i	i	i	i	i	.	.
SMILES	hERG rescue	KCNQ1 act	KCNQ1 block	KCNK9 block	KCNK3 block	KCNK9 inh conf	Kir21 sel	KCNK9 uninduced	KCNK3 inh conf	KCNK3 uninduced
Cn1nc(-c2ccccc2)c(-c2nc(-c3cccc(Cl)c3)no2)c1Cl	-9.8	i	i	-9.55*	-8.83*	33.0%*	i	29.5%*	103.0*	i
CCCOc1ccc(C(=O)C(c2ccccc2)N2CCOCC2)cc1 (centres undefined)	-5.9	i	i	i	i	.	.	.	.	.
CN(C)S(=O)(=O)c1ccc(N2CCCC2)c(C(=O)Nc2ccccc2OC(F)F)c1	-8.4	i	i	i	i	i	i	i	.	.
Cc1cc(/C=N/NC(=O)c2cccs2)c(C)n1-c1ccccc1	-9.9	i	i	-10*	-10.2*	43.0%*	i	i	118.3*	0.139*
CCOc1cc(N2CCOCC2)c(OCC)cc1NC(=O)C1CCCC1	-3.8	i	i	i	i	.	.	.	.	.
COc1ccc(C2=NS(=O)(=O)N(C)C(C(=O)Nc3ccc(C(C)=O)cc3)=C2)cc1OC	-16.5	i	i	i	i	.	.	.	.	.
NS(=O)(=O)c1cnccc1NCCc1ccccc1	-4.3	i	i	i	i	.	.	.	.	.
Cc1ccccc1Cn1ccc(NC(=O)CCSc2nc(-c3ccco3)cc(C(F)(F)F)n2)n1	-10.3	i	i	i	i	.	.	.	.	.
